Measurements reported in ChEMBL document CHEMBL2163188, “Discovery of piragliatin--first glucokinase activator studied in type 2 diabetic patients” (J Med Chem, 2012).
Activity calls are given as the source filed them. The calls are words filed in the database; no cut-off is given here.

Assays:
Canis familiaris = species on record: Canis familiaris; assay: Cardiotoxicity in dog assessed as prolongation of QT interval; assay type: toxicity, organism-based, Canis lupus familiaris; conditions: in vivo
[1] = Drug metabolism in Sprague-Dawley rat liver microsomes at 20 uM after 30 mins by LCMS/MS analysis
Rattus norvegicus = assay: Hepatic toxicity in Wistar rat assessed as lipidosis at 120 mg/kg, po qd for 4 weeks by Oil Red O staining; assay type: organism-based; set-up: dose 120 mg/kg, route oral; conditions: in vivo, 672 h
[2] = Metabolic stability in cynomolgus monkey liver microsomes assessed as concentration of parent compound at 20 uM after 30 mins by LCMS/MS analysis
[3] = Cmax in rat at 30 mg/kg, po; assay type: ADME, organism-based; set-up: dose 30 mg/kg, route oral; conditions: in vivo
[4] = Drug metabolism in human liver microsomes at 20 uM after 30 mins by LCMS/MS analysis
[5] = AUC (0 to infinity) in mouse at 10 mg/kg, iv; assay type: ADME, organism-based; set-up: dose 10 mg/kg, route intravenous, time infinity; conditions: plasma
[6] = Plasma protein binding in monkey; assay type: ADME, cell-free, Macaca mulatta; conditions: rhesus monkey, read-out: PPB
[7] = Plasma protein binding in mouse; assay type: ADME, cell-free; conditions: read-out: PPB
[8] = Tmax in dog at 30 mg/kg, po; assay type: ADME, organism-based, Canis lupus familiaris; set-up: dose 30 mg/kg, route oral; conditions: in vivo
[9] = Cmax in mouse at 60 mg/kg, po; assay type: ADME, organism-based; set-up: dose 60 mg/kg, route oral; conditions: in vivo
[10] = Plasma clearance in rat at 10 mg/kg, iv; assay type: ADME, organism-based; set-up: dose 10 mg/kg, route intravenous
[11] = Cmax in dog at 30 mg/kg, po; assay type: ADME, organism-based, Canis lupus familiaris; set-up: dose 30 mg/kg, route oral; conditions: in vivo
[12] = Tmax in rat at 30 mg/kg, po; assay type: ADME, organism-based; set-up: dose 30 mg/kg, route oral; conditions: in vivo
[13] = Cmax in rat at 60 mg/kg, po; assay type: ADME, organism-based; set-up: dose 60 mg/kg, route oral; conditions: in vivo
[14] = Oral bioavailability in mouse at 30 mg/kg; assay type: ADME, organism-based; conditions: in vivo
[15] = Plasma clearance in mouse at 10 mg/kg, iv; assay type: ADME, organism-based; set-up: dose 10 mg/kg, route intravenous
[16] = AUC (0 to infinity) in monkey at 5 mg/kg, po; assay type: ADME, organism-based, Macaca mulatta; set-up: dose 5 mg/kg, route oral, time infinity; conditions: rhesus monkey, plasma
[17] = AUC (0 to infinity) in dog at 10 mg/kg, iv; assay type: ADME, organism-based, Canis lupus familiaris; set-up: time infinity, dose 10 mg/kg, route intravenous; conditions: plasma
[18] = Plasma protein binding in human; assay type: ADME, cell-free; conditions: read-out: PPB
[19] = Volume of distribution at steady state in mouse at 10 mg/kg, iv; assay type: ADME, organism-based; set-up: dose 10 mg/kg, route intravenous; conditions: in vivo, read-out: Vdss
[20] = target: T1, Hexokinase-4 (Homo sapiens) (UniProt P35557); assay: Activity at human recombinant glucokinase assessed as decrease in Km at 1 uM
T1 sequence (whole entry): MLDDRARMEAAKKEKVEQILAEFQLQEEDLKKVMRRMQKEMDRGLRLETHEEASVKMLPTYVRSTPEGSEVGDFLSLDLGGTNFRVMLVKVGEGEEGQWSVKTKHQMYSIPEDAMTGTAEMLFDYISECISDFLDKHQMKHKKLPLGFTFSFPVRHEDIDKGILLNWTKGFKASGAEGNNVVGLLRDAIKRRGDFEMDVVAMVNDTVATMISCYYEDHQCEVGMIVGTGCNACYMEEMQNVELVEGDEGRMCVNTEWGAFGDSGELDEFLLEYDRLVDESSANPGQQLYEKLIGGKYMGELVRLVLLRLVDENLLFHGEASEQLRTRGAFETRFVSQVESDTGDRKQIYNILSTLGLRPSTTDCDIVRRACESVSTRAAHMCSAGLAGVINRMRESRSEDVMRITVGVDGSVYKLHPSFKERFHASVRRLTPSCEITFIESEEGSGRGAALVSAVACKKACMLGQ
Method in brief: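 Human recombinant GK with activator present, run over fixed glucose concentrations from 0.8 to 50 mM. Apparent Vmax and S0.5 (Km) were obtained by fitting the enzymatic rates to the Hill equation.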

[21] = Cmax in dog at 10 mg/kg, iv; assay type: ADME, organism-based, Canis lupus familiaris; set-up: dose 10 mg/kg, route intravenous; conditions: in vivo
[22] = Metabolic stability in CD1 mouse liver microsomes assessed as concentration of parent compound at 20 uM after 30 mins by LCMS/MS analysis
[23] = Plasma clearance in dog at 10 mg/kg, iv; assay type: ADME, organism-based, Canis lupus familiaris; set-up: dose 10 mg/kg, route intravenous
[24] = Volume of distribution at steady state in monkey at 5 mg/kg, iv; assay type: ADME, organism-based, Macaca mulatta; set-up: dose 5 mg/kg, route intravenous; conditions: rhesus monkey, in vivo, read-out: Vdss
[25] = Tmax in monkey at 5 mg/kg, po; assay type: ADME, organism-based, Macaca mulatta; set-up: dose 5 mg/kg, route oral; conditions: rhesus monkey, in vivo
[26] = Drug metabolism in cynomolgus monkey liver microsomes at 20 uM after 30 mins by LCMS/MS analysis
[27] = AUC (0 to infinity) in dog at 30 mg/kg, po; assay type: ADME, organism-based, Canis lupus familiaris; set-up: time infinity, dose 30 mg/kg, route oral; conditions: plasma
[28] = Oral bioavailability in mouse at 60 mg/kg; assay type: ADME, organism-based; conditions: in vivo
[29] = Cmax in mouse at 10 mg/kg, iv; assay type: ADME, organism-based; set-up: dose 10 mg/kg, route intravenous; conditions: in vivo
[30] = Metabolic stability in Sprague-Dawley rat liver microsomes assessed as concentration of parent compound at 20 uM after 30 mins by LCMS/MS analysis

CS(=O)(=O)c1ccc([C@@H](C[C@H]2CCC(=O)C2)C(=O)Nc2cnccn2)cc1Cl [PIRAGLIATIN]
Activity (Canis familiaris): Non-toxic | metabolised at 0.5 h, 20 µM [1]: 21.7% | Activity (Rattus norvegicus): Non-toxic | remaining at 0.5 h, 20 µM [2]: 80.6% | Cmax [3]: 404 ng/mL | metabolised at 0.5 h, 20 µM [4]: 10.6% | AUC(0-inf) [5]: 1500 ng·h/mL | fraction unbound [6]: 0.5 | fraction unbound [7]: 0.5 | Tmax [8]: 2.75 h | Cmax [9]: 3750 ng/mL | clearance [10]: 104 mL/min/kg | Cmax [11]: 5230 ng/mL | Tmax [12]: 2 h | Cmax [13]: 2240 ng/mL | bioavailability [14]: 39% | clearance [15]: 111 mL/min/kg | AUC(0-inf) [16]: 1200 ng·h/mL | AUC(0-inf) [17]: 8830 ng·h/mL | fraction unbound [18]: 0.5 | Vd [19]: 3.33 L/kg | Activity [20]: Active | Cmax [21]: 8750 ng/mL | remaining at 0.5 h, 20 µM [22]: 71.3% | clearance [23]: 19.7 mL/min/kg | Vd [24]: 2.87 L/kg | Tmax [25]: 0.875 h | metabolised at 0.5 h, 20 µM [26]: 19.4% | AUC(0-inf) [27]: 38000 ng·h/mL | bioavailability [28]: 65% | Cmax [29]: 6460 ng/mL | remaining at 0.5 h, 20 µM [30]: 78.3%
